# In ChEMBL document CHEMBL4689842, “EUbOPEN Chemogenomics Library wave 1” (2021):
# System: HEK-293T
# Test: Multiplex assay against HEK293T;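 for Population Tubulin-Different-Phenotype (%): share of the cells with healthy nuclei that show this phenotype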
# Type: toxicity, cell-based
# Settings: human
# In short: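 Cells stained live at seeding with Hoechst33342, BioTracker Green Microtubule Cytoskeleton Dye, MitoTracker Red and Annexin V Alexa Fluor 680 were imaged on a CQ1 microscope at 37°C and 5% CO2 after compound addition. Their classification by CellPathfinder machine-learning gating ran from Hoechst high-intensity objects versus normal cells, to healthy, pyknosed or fragmented nuclei among normal cells, to mitotic or apoptotic among pyknosed cells. Tubulin, mitochondrial-mass and membrane-permeability phenotypes are per cents of healthy-nucleus cells.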
# [1] = 12 h, 1 µM, compound concentration 1 uM, replicate 1
# [2] = 12 h, 1 µM, compound concentration 1 uM, replicate 2
# [3] = 12 h, 10 µM, compound concentration 10 uM, replicate 1
# [4] = 12 h, 10 µM, compound concentration 10 uM, replicate 2
# [5] = 24 h, 1 µM, compound concentration 1 uM, replicate 1
# [6] = 24 h, 1 µM, compound concentration 1 uM, replicate 2
# [7] = 24 h, 10 µM, compound concentration 10 uM, replicate 1
# [8] = 24 h, 10 µM, compound concentration 10 uM, replicate 2
# [9] = 48 h, 1 µM, compound concentration 1 uM, replicate 1
# [10] = 48 h, 1 µM, compound concentration 1 uM, replicate 2
# [11] = 48 h, 10 µM, compound concentration 10 uM, replicate 1
# [12] = 48 h, 10 µM, compound concentration 10 uM, replicate 2
structure (smiles),measurement,setting,value
COc1cc(Nc2nccc(-c3cnn4nc(OC)ccc34)n2)cc(C(F)(F)F)c1,Population Apoptotic (%),[1],47%
same,Population Fragmented Nuclei (%),[1],16%
same,Population Healthy Nuclei (%),[1],19%
same,Population Hoechst High Intensity Objects (%),[1],13%
same,Population Membrane Permeable-Phenotype (%),[1],2%
same,Population Mitochondria Different-Phenotype (%),[1],77%
same,Population Mitotic Cells (%),[1],52%
same,Population Normal (%),[1],86%
same,Population Pyknosed Nuclei (%),[1],64%
same,Population Tubulin-Different-Phenotype (%),[1],30%
same,Total Cell Count,[1],214
same,Population Apoptotic (%),[2],7%
same,Population Fragmented Nuclei (%),[2],6%
same,Population Healthy Nuclei (%),[2],44%
same,Population Hoechst High Intensity Objects (%),[2],1%
same,Population Membrane Permeable-Phenotype (%),[2],11%
same,Population Mitochondria Different-Phenotype (%),[2],14%
same,Population Mitotic Cells (%),[2],92%
same,Population Normal (%),[2],98%
same,Population Pyknosed Nuclei (%),[2],48%
same,Population Tubulin-Different-Phenotype (%),[2],17%
same,Total Cell Count,[2],192
same,Population Apoptotic (%),[3],68%
same,Population Fragmented Nuclei (%),[3],33%
same,Population Healthy Nuclei (%),[3],21%
same,Population Hoechst High Intensity Objects (%),[3],24%
same,Population Membrane Permeable-Phenotype (%),[3],7%
same,Population Mitochondria Different-Phenotype (%),[3],86%
same,Population Mitotic Cells (%),[3],31%
same,Population Normal (%),[3],75%
same,Population Pyknosed Nuclei (%),[3],44%
same,Population Tubulin-Different-Phenotype (%),[3],36%
same,Total Cell Count,[3],317
same,Population Apoptotic (%),[4],21%
same,Population Fragmented Nuclei (%),[4],6%
same,Population Healthy Nuclei (%),[4],34%
same,Population Hoechst High Intensity Objects (%),[4],11%
same,Population Membrane Permeable-Phenotype (%),[4],4%
same,Population Mitochondria Different-Phenotype (%),[4],37%
same,Population Mitotic Cells (%),[4],78%
same,Population Normal (%),[4],88%
same,Population Pyknosed Nuclei (%),[4],59%
same,Population Tubulin-Different-Phenotype (%),[4],33%
same,Total Cell Count,[4],275
same,Population Apoptotic (%),[5],47%
same,Population Fragmented Nuclei (%),[5],16%
same,Population Healthy Nuclei (%),[5],22%
same,Population Hoechst High Intensity Objects (%),[5],20%
same,Population Membrane Permeable-Phenotype (%),[5],2%
same,Population Mitochondria Different-Phenotype (%),[5],76%
same,Population Mitotic Cells (%),[5],52%
same,Population Normal (%),[5],79%
same,Population Pyknosed Nuclei (%),[5],61%
same,Population Tubulin-Different-Phenotype (%),[5],35%
same,Total Cell Count,[5],221
same,Population Apoptotic (%),[6],8%
same,Population Fragmented Nuclei (%),[6],6%
same,Population Healthy Nuclei (%),[6],65%
same,Population Hoechst High Intensity Objects (%),[6],3%
same,Population Membrane Permeable-Phenotype (%),[6],9%
same,Population Mitochondria Different-Phenotype (%),[6],11%
same,Population Mitotic Cells (%),[6],91%
same,Population Normal (%),[6],96%
same,Population Pyknosed Nuclei (%),[6],27%
same,Population Tubulin-Different-Phenotype (%),[6],17%
same,Total Cell Count,[6],252
same,Population Apoptotic (%),[7],75%
same,Population Fragmented Nuclei (%),[7],33%
same,Population Healthy Nuclei (%),[7],20%
same,Population Hoechst High Intensity Objects (%),[7],23%
same,Population Membrane Permeable-Phenotype (%),[7],1%
same,Population Mitochondria Different-Phenotype (%),[7],84%
same,Population Mitotic Cells (%),[7],24%
same,Population Normal (%),[7],76%
same,Population Pyknosed Nuclei (%),[7],46%
same,Population Tubulin-Different-Phenotype (%),[7],39%
same,Total Cell Count,[7],330
same,Population Apoptotic (%),[8],23%
same,Population Fragmented Nuclei (%),[8],7%
same,Population Healthy Nuclei (%),[8],55%
same,Population Hoechst High Intensity Objects (%),[8],13%
same,Population Membrane Permeable-Phenotype (%),[8],4%
same,Population Mitochondria Different-Phenotype (%),[8],45%
same,Population Mitotic Cells (%),[8],76%
same,Population Normal (%),[8],86%
same,Population Pyknosed Nuclei (%),[8],36%
same,Population Tubulin-Different-Phenotype (%),[8],42%
same,Total Cell Count,[8],293
same,Population Apoptotic (%),[9],62%
same,Population Fragmented Nuclei (%),[9],18%
same,Population Healthy Nuclei (%),[9],25%
same,Population Hoechst High Intensity Objects (%),[9],21%
same,Population Membrane Permeable-Phenotype (%),[9],2%
same,Population Mitochondria Different-Phenotype (%),[9],41%
same,Population Mitotic Cells (%),[9],37%
same,Population Normal (%),[9],78%
same,Population Pyknosed Nuclei (%),[9],56%
same,Population Tubulin-Different-Phenotype (%),[9],18%
same,Total Cell Count,[9],219
same,Population Apoptotic (%),[10],4%
same,Population Fragmented Nuclei (%),[10],5%
same,Population Healthy Nuclei (%),[10],83%
same,Population Hoechst High Intensity Objects (%),[10],3%
same,Population Membrane Permeable-Phenotype (%),[10],5%
same,Population Mitochondria Different-Phenotype (%),[10],6%
same,Population Mitotic Cells (%),[10],95%
same,Population Normal (%),[10],96%
same,Population Pyknosed Nuclei (%),[10],10%
same,Total Cell Count,[10],465
same,Population Apoptotic (%),[11],74%
same,Population Fragmented Nuclei (%),[11],39%
same,Population Healthy Nuclei (%),[11],24%
same,Population Hoechst High Intensity Objects (%),[11],25%
same,Population Membrane Permeable-Phenotype (%),[11],0%
same,Population Mitochondria Different-Phenotype (%),[11],86%
same,Population Mitotic Cells (%),[11],25%
same,Population Normal (%),[11],74%
same,Population Pyknosed Nuclei (%),[11],36%
same,Population Tubulin-Different-Phenotype (%),[11],56%
same,Total Cell Count,[11],331
same,Population Apoptotic (%),[12],42%
same,Population Fragmented Nuclei (%),[12],7%
same,Population Healthy Nuclei (%),[12],63%
same,Population Hoechst High Intensity Objects (%),[12],9%
same,Population Membrane Permeable-Phenotype (%),[12],2%
same,Population Mitochondria Different-Phenotype (%),[12],35%
same,Population Mitotic Cells (%),[12],57%
same,Population Normal (%),[12],90%
same,Population Pyknosed Nuclei (%),[12],28%
same,Population Tubulin-Different-Phenotype (%),[12],39%
same,Total Cell Count,[12],297
